Assay outcomes from PubChem.
Env fusion inh: inhibitors of HIV-1 Env-driven cell-cell fusion, primary screen, HeLa-JRFL effector, CEM21 target cells, luciferase; inhibition, % at 12.3 µM; 360,000 tested, 1.1% active;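 active = mean replicate inhibition score of at least 50 and every replicate individually at or above 50; inconclusive = only one of the two criteria met; inactive = mean below 50 and not all replicates reaching 50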;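 also: 0% = plate neutral controls and 100% = maraviroc near 300 nM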
Cneo AK release: Cryptococcus neoformans cell lysis inducers, primary screen, AK release luminescence, single concentration; C. neoformans lysis, adenylate kinase release luminescence, 4 h; normalised: neutral wells 0, clomiphene wells 100; 360,000 tested, 0.2% active; lysis activity, % at 15 µM;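 active = mean lysis activity across replicates of at least 80%, whatever share of replicates individually reach that level; inactive = mean lysis activity below 80%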
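Test system: log-phase Cryptococcus neoformans yeast cells. Input: 5 × 10^6 yeast cells/mL. Medium: fresh YPD growth medium. Doses: single dose. Incubation: static 4 h at 37 °C with compound, 1 h detection. Measured by: luminescent adenylate kinase detection reagent. Read-out: signal increase indicating cell lysis. Benchmarks: Clomiphene.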
Wnt bcat act: Wnt/beta-catenin pathway activators, primary screen, cell-based, plate reader, single point | AID 743398, 2014 | 300,000 tested, 1.2% active | Wnt/beta-catenin reporter cell assay, activator | activation, % at 9.35 µM; in the data active = activation above about 30%, passing the limit was not always enough; inconclusive = no clear call, values can overlap the other calls;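 also: 0% = neutral control wells and 100% = positive control wells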
MITF TRPM1 HTS: activators of MITF-driven TRPM1 promoter reporter, primary screen, cell-based, SK-MEL-5, luciferase, single point; 300,000 tested, 0.75% active; activation, % at 12.5 µM; SK-MEL-5 TRPM1-promoter luciferase, 24 h; % of positive control, neutral wells = 0;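 active = mean activation of at least 80% with every replicate also reaching 80%; inconclusive = mean reaches 80% but some replicate falls short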;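 also: 0% = neutral control wells and 100% = parthenolide positive control wells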
esBAF inh: Bmi1 luciferase reporter increase in mESCs, primary screen, esBAF inhibitor project, mouse ES cells, Bmi1 luciferase knock-in, single point; 24 h; 100% = twice the neutral-well signal; 350,000 tested, 2% active; reporter increase, % at 12.5 µM; in the data active = activation above about 40%; inconclusive = no clear call, values can overlap the other calls;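 also: 0% = median of the plate's neutral control wells and 100% = double that signal; a rise in the Bmi1 reporter signal indicates esBAF inhibition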
ERAP1 inh: human ERAP1 aminopeptidase inhibitors, primary screen, biochemical, single point, plate reader; recombinant ERAP1, Leu-AMC fluorescence, 60 min; inhibition, % at 10.7 µM; 340,000 tested, 0.15% active; AID 652197, 2013;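 active = mean replicate inhibition of at least 30%, or all replicates individually reaching that 30% level; inactive = mean below 30% and not every replicate reaching it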;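 also: 0% = neutral control wells and 100% = L-leucinethiol positive control wells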
Target sequence (Q9NZ08 whole entry, looked up): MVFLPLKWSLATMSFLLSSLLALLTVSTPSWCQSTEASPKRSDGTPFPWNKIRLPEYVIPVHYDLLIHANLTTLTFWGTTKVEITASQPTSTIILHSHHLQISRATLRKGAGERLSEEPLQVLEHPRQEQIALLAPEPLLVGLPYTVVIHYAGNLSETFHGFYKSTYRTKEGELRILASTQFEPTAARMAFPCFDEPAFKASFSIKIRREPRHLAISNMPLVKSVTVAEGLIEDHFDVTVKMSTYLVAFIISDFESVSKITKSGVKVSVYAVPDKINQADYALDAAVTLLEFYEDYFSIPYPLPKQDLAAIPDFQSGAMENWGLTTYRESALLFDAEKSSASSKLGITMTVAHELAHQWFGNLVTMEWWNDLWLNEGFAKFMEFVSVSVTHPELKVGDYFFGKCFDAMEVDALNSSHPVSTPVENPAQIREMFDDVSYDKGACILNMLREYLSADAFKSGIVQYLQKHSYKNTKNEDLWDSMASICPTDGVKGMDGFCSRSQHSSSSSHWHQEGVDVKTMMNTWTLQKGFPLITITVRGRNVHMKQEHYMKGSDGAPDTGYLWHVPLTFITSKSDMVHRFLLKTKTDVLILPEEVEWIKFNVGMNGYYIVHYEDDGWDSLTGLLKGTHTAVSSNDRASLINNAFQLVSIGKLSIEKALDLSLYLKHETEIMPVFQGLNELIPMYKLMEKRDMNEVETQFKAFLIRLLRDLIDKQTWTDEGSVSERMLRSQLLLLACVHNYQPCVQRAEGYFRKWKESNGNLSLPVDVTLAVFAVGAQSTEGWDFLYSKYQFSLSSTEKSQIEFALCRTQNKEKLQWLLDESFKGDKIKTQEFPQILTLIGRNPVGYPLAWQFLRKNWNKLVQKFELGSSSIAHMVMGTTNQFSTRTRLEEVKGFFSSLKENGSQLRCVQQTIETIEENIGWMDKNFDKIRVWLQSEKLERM
An asterisk follows results filed as active; ? = inconclusive; . = no result shown; ! = repeats disagree; [ ] = dose if it differs, or a comment. Rows were chosen to be rich in hits. Some 3.5% of all compounds tested hit in one or more screens of this group.

SMILES	Env fusion inh	Cneo AK release	Wnt bcat act	MITF TRPM1 HTS	esBAF inh	ERAP1 inh
COc1ccc(-c2coc3cc(O)cc(O)c3c2=O)cc1OC	-34	.	25	67	54*	.
CN(C)c1ccnc(NCc2ccccc2)c1C#N	17	.	10	.	3	3
COc1ccc2c3c([nH]c2c1)[C@H](CO)N(Cc1ccccc1F)CC31CN(S(C)(=O)=O)C1	.	.	.	.	.	-2
CC(C)S(=O)(=O)c1cnc(N2CCOCC2)nc1N	1	.	40*	.	.	1
Cc1ccc(N=Cc2sc(O)c3ccccc23)c(C)c1	-278	.	0	.	74*	.
COc1ccc(Nc2n[nH]c(C)c2[N+](=O)[O-])cc1	5	.	35*	79	.	-1
OCCCNc1ncnc2scc(-c3ccc(Cl)cc3)c12	62*	-5	-4	2	-17	2
Cc1cccc(OCC(=O)Nc2nccs2)c1C	-87	-2	37*	37	.	0
CCOc1ccc(C2C(C(=O)c3ccco3)=C(O)C(=O)N2CCCn2ccnc2)cc1 (stereo unspecified)	-84	0	26	13	54*	.
CC(=O)c1ccc(NC(=O)COC(=O)C2CC3C=CC2C3)cc1 (stereo unspecified)	.	-4	43*	56	17	1
CCOC(=O)Cn1cnc2c(cnn2-c2ccc(Cl)cc2)c1=O	.	2	.	18	18	.
Cc1ccc(-c2ccc3c(c2)O[C@@H](CN(C)Cc2ccc(F)cc2)[C@@H](C)CN([C@@H](C)CO)S3(=O)=O)cc1	.	-8	.	.	-4	3
Cc1ccc(-c2cn(-c3ccccc3F)c(=S)[nH]2)cc1	-1	2	13	53	47*	2
Cn1c(CNc2ccc(Br)cc2)nc2ccccc21	-105	.	40*	?	.	-4
C[C@H](CO)N1C[C@H](C)[C@H](CN(C)S(=O)(=O)c2ccccc2)Oc2ccc(NS(=O)(=O)c3ccc(Cl)cc3)cc2CC1=O	56*[16.7 µM]	2	.	.	-4	3
CCCNC(=O)C[C@@H]1CC[C@H]2[C@@H](COc3ccc(NC(=O)Nc4cccc(C)c4)cc3C(=O)N2C)O1	28[16.7 µM]	0	.	.	2	1
C[C@H]1CN([C@@H](C)CO)C(=O)c2cc(C#CC3(O)CCCC3)cnc2O[C@@H]1CN(C)Cc1cccnc1	-16[16.7 µM]	101*	.	.	-2	-1
Cc1noc(C)c1NC(=O)Nc1ccc2c(c1)C(=O)N([C@@H](C)CO)C[C@H](C)[C@@H](CN(C)C(=O)Nc1ccc(C(F)(F)F)cc1)OCCCC[C@H](C)O2	21[16.7 µM]	1	.	.	-1	-3
Cc1ccc(C(=O)n2nc(-c3ccccc3)nc2NCc2ccco2)cc1	.	0	4	26	12	-5
O=C(Nc1ccc2c(c1)OCO2)c1cc(-c2ccc(O)cc2)on1	-42	0	21	77	46*	4
N/C(=N\OC(=O)CCc1ccccc1)c1ccc(Br)cc1	.	0	5	26	37	0
O=C(Nc1ccccc1F)N1CC(=O)N2[C@@H](CO)[C@H](c3ccc(C#Cc4ccccc4)cc3)[C@@H]2C1	.	.	.	.	.	1
CC(C)(C)c1csc(NC(=O)c2cccs2)n1	.	-1	.	51	103*	.
CC(C)Oc1ccc(C2CC(=O)N(c3cccc(C(=O)O)c3)C2=O)cc1 (stereo unspecified)	-57	1	11	23	56*	.
O=C(C[C@@H]1CC[C@H](NC(=O)c2ccc(F)cc2)[C@@H](CO)O1)NCc1ccncn1	.	1	.	.	-6	4
SMILES	Env fusion inh	Cneo AK release	Wnt bcat act	MITF TRPM1 HTS	esBAF inh	ERAP1 inh
C[C@@H]1CCCCO[C@@H](CN(C)S(=O)(=O)c2ccccc2)[C@@H](C)CN([C@@H](C)CO)C(=O)c2cc(NC(=O)NC3CCCCC3)ccc2O1	15[16.7 µM]	3	.	.	13	0
C[C@@H]1CN([C@@H](C)CO)C(=O)c2c(c3ccccc3n2C)-c2ccccc2CO[C@@H]1CN(C)Cc1ccc(C(=O)O)cc1	.	-1	.	.	1	1
CCn1c(/C=C/c2ccccc2)nc2ccccc21	-306	-11	.	5	-7	.
Cc1ccc(CN(C(=O)c2cc3ccccc3oc2=O)C2CCS(=O)(=O)C2)cc1 (stereo unspecified)	-77	-6	.	43	36	.
CC(C)NC(=O)N(C)C[C@H]1Oc2ccc(NC(=O)NC3CCCCC3)cc2C(=O)N([C@@H](C)CO)C[C@H]1C	11[16.7 µM]	2	.	.	3	3
Cc1cc2oc(C(=O)Nc3nonc3C)c(C)c2cc1Cl	-48	-6	26	54	44*	1
COc1ccc(C(=O)NNC(=O)c2cccc3ccccc23)cc1	.	-2	5	40	54*	2
COCCNC(=O)C[C@@H]1C[C@H]2c3cc(NC(=O)Nc4ccc(C(F)(F)F)cc4)ccc3O[C@H]2[C@H](CO)O1	26[16.7 µM]	48	.	.	4	-3
COc1ccccc1C1CC(=O)NC(SCC(=O)Nc2ccccc2)=C1C#N (stereo unspecified)	23	2	1	4	-9	-5
COCC(=O)Nc1ccc2c(c1)[C@@H]1C[C@H](CC(=O)N3CCN(C)CC3)O[C@@H](CO)[C@@H]1O2	-7[16.7 µM]	-3	.	.	3	.
Cc1cc2nc(C3CCCN(C(=O)NCc4ccccc4)C3)[nH]c2cc1C (stereo unspecified)	-134	-3	46*	39	36	.
OCCCN=C1CCCc2c1[nH]c1ccc(Cl)cc21	57*	.	-6	-43	5	.
Cc1onc(-c2ccccc2)c1C(=O)N/N=C/c1ccc(Br)cc1	56*	-1	-1	7	.	-2
Cc1ccc(/C=C2\SC(=S)N(Cc3ccccc3)C2=O)o1	-52	-1	.	8	5	.
CC[N+](C)(CC)CCC/C(=N/O)C(O)(c1ccccc1)c1ccccc1	6	-1	33*	.	.	.
CC(C)C#Cc1cnc2c(c1)C(=O)N([C@@H](C)CO)C[C@H](C)[C@@H](CN(C)Cc1cccc(F)c1)O2	-60[16.7 µM]	0	.	.	3	7
O=C(c1ccc([N+](=O)[O-])cc1)N1CCCC1	-25	-6	-1	8	.	-2
COc1ccc(CNc2ccc(-c3ccccc3OC)nn2)cc1	-4	-5	.	.	34	.
CC(=O)c1cccc(OCc2cc(C(=O)N3CC4C[C@@H]5CC3C[C@H](C4)C5)no2)c1	13	0	-1	-4	-7	1
Cn1cc([N+](=O)[O-])c(C(=O)Nc2ccc(C3CCCCC3)cc2)n1	-147	.	46*	-5	.	1
